Activity calls are given as the source filed them. The rule behind the calls is not given here.
Key:
[1] = Cytotoxicity against human HepG2 cells; type: cell-based
Hepatitis C virus [2] = test: Antiviral activity against HCV genotype 1b infected in human HuH7 cells at >= 10 times antiviral EC50 after 3 days by luciferase reporter assay; type: functional, cell-based; settings: Hepacivirus hominis
[3] = Half life in human liver microsomes; type: ADME, microsome
Hepatitis C virus [4] = test: Antiviral activity against HCV genotype 2b infected in human HuH7 cells after 3 days by luciferase reporter assay; type: functional, cell-based, Hepacivirus hominis; settings: Huh-7, 72 h
[5] = AUC in Sprague-Dawley rat at 6 mg/kg, po administered via gavage using docusate sodium/methocel/water formulation by LC/MS/MS analysis; type: ADME, organism-based; settings: in vivo
Procedure, shortened: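 Rats were fasted overnight and gavaged with a suspension of spray-dried dispersion (10% w/w drug loading in 0.02:0.5:99.48 docusate/methocel/water), n = 3 per group. Serial EDTA plasma was taken predose to 24 h and assayed by LC/MS/MS. Analysis was noncompartmental: Cmax observed, AUC by linear/log trapezoids, F from dose-normalized PO versus IV AUC.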

Homo sapiens [6] = test: Toxicity in human up to 400 mg/day, po for 14 days; settings: in vivo, 336 h
[7] = biological target: Voltage-dependent L-type calcium channel subunit alpha-1C (Homo sapiens, UniProt Q13936); test: Inhibition of Cav1.2 (unknown origin)
Hepatitis C virus [8] = test: Ratio of EC50 for HCV genotype 1b infected in human HuH7 cells in presence of 40% human serum to EC50 for HCV genotype-1b infected in human HuH7 cells; type: functional, Hepacivirus hominis
Hepatitis C virus [9] = test: Antiviral activity against HCV genotype 6a infected in human HuH7 cells after 3 days by luciferase reporter assay; type: functional, cell-based, Hepacivirus hominis; settings: Huh-7, 72 h
[10] = biological target: Voltage-gated inwardly rectifying potassium channel KCNH2 (Homo sapiens, UniProt Q12809); test: Inhibition of human ERG by thallium flux assay
[11] = Tmax in Sprague-Dawley rat at 6 mg/kg, po administered via gavage by LC/MS/MS analysis; type: ADME, organism-based; settings: in vivo
Procedure, shortened: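 Rats fasted overnight, then dosed by gavage at 6 mg/kg in 90:10 PEG-400/ethanol (v/v). Plasma sampled serially from cannula into EDTA tubes predose and at 15, 30, 45, 60 min and 2, 4, 6, 8, 24 h; n = 3. Livers removed at 6 h (satellite animals) and 24 h, homogenized in 80% acetonitrile/HBSS, assayed by LC/MS/MS. Tmax taken directly from observed data.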

[12] = Protein binding in rat serum; type: ADME, cell-free; settings: read-out: PB (converted)
Homo sapiens [13] = test: Toxicity in human up to 400 mg, po administered as single dose; settings: in vivo
Hepatitis C virus [14] = test: Antiviral activity against HCV genotype 1b infected in human HuH7 cells after 3 days by luciferase reporter assay; type: functional, cell-based, Hepacivirus hominis; settings: Hepatitis C virus, genotype 1b, Huh-7, 72 h; read-out: EC50
Hepatitis C virus [15] = test: Antiviral activity against HCV genotype 1a infected in human HuH7 cells after 3 days by luciferase reporter assay; type: functional, cell-based, Hepacivirus hominis, subtype 1a; settings: Hepatitis C virus, subtype 1a, Huh-7, 72 h; read-out: EC50
Canis familiaris = test: Toxicity in dog up to 100 mg/kg, po administered as single dose measured up to 2 weeks; type: organism-based, Canis lupus familiaris; settings: in vivo, 336 h
Rattus norvegicus = test: Toxicity in rat up to 100 mg/kg, po administered as single dose measured up to 2 weeks; type: organism-based; settings: in vivo, 336 h
[16] = Aqueous solubility of compound; type: physicochemical; settings: buffer
[17] = Inhibition of HCV genotype 1b NS5B replicase C316N mutant infected in human HuH7 cells assessed as reduction of viral replication after 3 days by luciferase reporter assay; type: cell-based, Hepatitis C virus subtype 1b; settings: Hepatitis C virus, Huh-7, 72 h
[18] = Volume of distribution at steady state in Sprague-Dawley rat at 2 mg/kg, iv by LC/MS/MS analysis; type: ADME, organism-based; settings: Sprague-Dawley, in vivo, read-out: Vdss
Procedure, shortened: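 Rats received a 2 mg/kg IV dose in 90:10 PEG-400/ethanol as a 10 min constant-rate jugular infusion. Blood collected predose and at 10, 15, 30, 45, 60 min and 2, 4, 6, 8, 24 h; n = 3. Plasma analyzed by LC/MS/MS. Vss derived by noncompartmental analysis of IV data.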

[19] = Protein binding in dog serum; type: ADME, cell-free, Canis lupus familiaris; settings: read-out: PB (converted)
[20] = Drug uptake in Sprague-Dawley rat liver at 6 mg/kg, po via gavage after 6 hrs by LC-MS/MS analysis; type: ADME, organism-based; settings: read-out: Drug uptake
Procedure, shortened: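 Fasted rats were dosed orally in 90:10 PEG-400/ethanol; 6 h livers came from satellite animals. In the screening variant, n = 2 and plasma was taken to 6 h with livers at the terminal point. Livers were rinsed, blotted, weighed and homogenized in 2 volumes of 80% acetonitrile in HBSS per gram, then centrifuged. Supernatant and plasma were analysed by LC/MS/MS.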

[21] = Cmax in Sprague-Dawley rat at 6 mg/kg, po administered via gavage by LC/MS/MS analysis; type: ADME, organism-based; design: dose 6 mg/kg, route oral; settings: in vivo
Procedure, shortened: (§1)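 Rats were fasted overnight with free access to water, then dosed by gastric gavage with an […] solution in 90:10 PEG-400/ethanol (v/v), n = 3 per group. EDTA plasma was sampled predose and at 15, 30, 45, 60 min and 2, 4, 6, 8, 24 h, then assayed by LC/MS/MS. Parameters come from noncompartmental analysis: Cmax observed directly, AUC by linear/log trapezoidal summation, F as dose-normalized PO/IV AUC ratio.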

[22] = Cytotoxicity against human HuH7 cells after 3 days by CellTiter-Blue assay; type: cell-based, Huh-7
Hepatitis C virus [23] = test: Antiviral activity against HCV genotype 3a infected in human HuH7 cells after 3 days by luciferase reporter assay; type: functional, cell-based, Hepacivirus hominis; settings: Huh-7, 72 h
Cytochrome P450 3A4 = Cytochrome P450 3A4 (Homo sapiens, UniProt P08684); test: Inhibition of microsomal CYP3A4 (unknown origin); type: ADME
[24] = Lipophilicity, log D of the compound by shake flask method; type: physicochemical; settings: octanol/water
[25] = Lipophilicity, log D of the compound at pH 6.5 by shake flask method; type: physicochemical; settings: buffer
Hepatitis C virus [26] = test: Ratio of EC50 for HCV genotype 1a infected in human HuH7 cells in presence of 40% human serum to EC50 for HCV genotype 1a infected in human HuH7 cells; type: functional, Hepacivirus hominis, subtype 1a
[27] = Half life in rat liver microsomes; type: ADME, microsome
[28] = AUC in Sprague-Dawley rat at 6 mg/kg, po administered via gavage by LC/MS/MS analysis; type: ADME, organism-based; settings: in vivo; procedure, shortened: as §1

Chain of Voltage-dependent L-type calcium channel subunit alpha-1C (Q13936 whole entry): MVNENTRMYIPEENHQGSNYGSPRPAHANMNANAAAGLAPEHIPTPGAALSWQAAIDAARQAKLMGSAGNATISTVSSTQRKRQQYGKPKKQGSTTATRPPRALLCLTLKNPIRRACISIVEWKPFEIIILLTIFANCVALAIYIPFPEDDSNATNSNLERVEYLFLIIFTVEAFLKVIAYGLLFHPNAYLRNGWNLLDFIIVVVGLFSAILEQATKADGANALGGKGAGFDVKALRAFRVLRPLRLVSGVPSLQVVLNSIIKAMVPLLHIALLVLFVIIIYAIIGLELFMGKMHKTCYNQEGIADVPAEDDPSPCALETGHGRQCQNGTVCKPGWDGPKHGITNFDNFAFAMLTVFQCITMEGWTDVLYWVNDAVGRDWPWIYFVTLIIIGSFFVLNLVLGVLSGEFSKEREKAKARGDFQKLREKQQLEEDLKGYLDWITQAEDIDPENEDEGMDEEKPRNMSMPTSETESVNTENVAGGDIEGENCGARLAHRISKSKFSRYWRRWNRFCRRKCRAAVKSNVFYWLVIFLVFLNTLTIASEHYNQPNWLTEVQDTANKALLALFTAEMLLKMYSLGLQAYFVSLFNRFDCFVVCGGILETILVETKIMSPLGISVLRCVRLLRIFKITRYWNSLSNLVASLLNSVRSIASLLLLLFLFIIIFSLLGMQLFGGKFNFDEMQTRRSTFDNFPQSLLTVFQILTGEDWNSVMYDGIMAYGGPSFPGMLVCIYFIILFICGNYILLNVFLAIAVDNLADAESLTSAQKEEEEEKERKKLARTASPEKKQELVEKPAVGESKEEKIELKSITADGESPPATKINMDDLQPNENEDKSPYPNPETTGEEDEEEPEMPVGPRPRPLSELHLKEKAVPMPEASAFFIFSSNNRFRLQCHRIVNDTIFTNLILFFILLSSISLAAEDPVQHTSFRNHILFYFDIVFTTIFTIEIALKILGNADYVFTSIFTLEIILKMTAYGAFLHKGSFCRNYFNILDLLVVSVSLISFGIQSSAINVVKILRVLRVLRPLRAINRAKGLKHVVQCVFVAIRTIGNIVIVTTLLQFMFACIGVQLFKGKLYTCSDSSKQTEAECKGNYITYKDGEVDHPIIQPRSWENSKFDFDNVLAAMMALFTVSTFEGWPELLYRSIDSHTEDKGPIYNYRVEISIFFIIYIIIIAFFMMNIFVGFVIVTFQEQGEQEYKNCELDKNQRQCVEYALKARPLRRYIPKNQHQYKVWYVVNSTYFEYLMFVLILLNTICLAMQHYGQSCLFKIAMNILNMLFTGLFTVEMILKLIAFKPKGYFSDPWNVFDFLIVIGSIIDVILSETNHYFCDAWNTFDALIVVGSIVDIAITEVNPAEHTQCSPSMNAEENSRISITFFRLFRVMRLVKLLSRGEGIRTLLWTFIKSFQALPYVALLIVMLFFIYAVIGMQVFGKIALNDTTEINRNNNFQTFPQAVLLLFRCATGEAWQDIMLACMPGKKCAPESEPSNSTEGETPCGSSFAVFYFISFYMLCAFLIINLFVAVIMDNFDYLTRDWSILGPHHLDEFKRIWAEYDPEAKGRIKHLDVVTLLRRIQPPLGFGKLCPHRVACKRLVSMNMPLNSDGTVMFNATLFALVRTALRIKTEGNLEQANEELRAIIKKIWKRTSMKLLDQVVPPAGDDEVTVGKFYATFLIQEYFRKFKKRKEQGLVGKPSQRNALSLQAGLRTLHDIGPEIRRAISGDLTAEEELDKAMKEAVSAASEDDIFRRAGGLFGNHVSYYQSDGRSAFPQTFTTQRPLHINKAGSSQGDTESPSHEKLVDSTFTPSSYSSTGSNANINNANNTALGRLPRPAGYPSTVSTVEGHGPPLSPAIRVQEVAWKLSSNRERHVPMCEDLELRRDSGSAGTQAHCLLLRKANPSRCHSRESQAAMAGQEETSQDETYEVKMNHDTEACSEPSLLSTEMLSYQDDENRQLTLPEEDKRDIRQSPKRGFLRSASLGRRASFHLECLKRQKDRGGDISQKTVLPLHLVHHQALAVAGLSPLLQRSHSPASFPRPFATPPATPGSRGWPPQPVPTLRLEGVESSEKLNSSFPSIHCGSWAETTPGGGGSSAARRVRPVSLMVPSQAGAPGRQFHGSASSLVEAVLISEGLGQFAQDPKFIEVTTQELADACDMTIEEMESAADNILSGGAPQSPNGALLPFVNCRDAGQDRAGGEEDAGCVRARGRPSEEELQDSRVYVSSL
Chain of Voltage-gated inwardly rectifying potassium channel KCNH2 (Q12809 whole entry): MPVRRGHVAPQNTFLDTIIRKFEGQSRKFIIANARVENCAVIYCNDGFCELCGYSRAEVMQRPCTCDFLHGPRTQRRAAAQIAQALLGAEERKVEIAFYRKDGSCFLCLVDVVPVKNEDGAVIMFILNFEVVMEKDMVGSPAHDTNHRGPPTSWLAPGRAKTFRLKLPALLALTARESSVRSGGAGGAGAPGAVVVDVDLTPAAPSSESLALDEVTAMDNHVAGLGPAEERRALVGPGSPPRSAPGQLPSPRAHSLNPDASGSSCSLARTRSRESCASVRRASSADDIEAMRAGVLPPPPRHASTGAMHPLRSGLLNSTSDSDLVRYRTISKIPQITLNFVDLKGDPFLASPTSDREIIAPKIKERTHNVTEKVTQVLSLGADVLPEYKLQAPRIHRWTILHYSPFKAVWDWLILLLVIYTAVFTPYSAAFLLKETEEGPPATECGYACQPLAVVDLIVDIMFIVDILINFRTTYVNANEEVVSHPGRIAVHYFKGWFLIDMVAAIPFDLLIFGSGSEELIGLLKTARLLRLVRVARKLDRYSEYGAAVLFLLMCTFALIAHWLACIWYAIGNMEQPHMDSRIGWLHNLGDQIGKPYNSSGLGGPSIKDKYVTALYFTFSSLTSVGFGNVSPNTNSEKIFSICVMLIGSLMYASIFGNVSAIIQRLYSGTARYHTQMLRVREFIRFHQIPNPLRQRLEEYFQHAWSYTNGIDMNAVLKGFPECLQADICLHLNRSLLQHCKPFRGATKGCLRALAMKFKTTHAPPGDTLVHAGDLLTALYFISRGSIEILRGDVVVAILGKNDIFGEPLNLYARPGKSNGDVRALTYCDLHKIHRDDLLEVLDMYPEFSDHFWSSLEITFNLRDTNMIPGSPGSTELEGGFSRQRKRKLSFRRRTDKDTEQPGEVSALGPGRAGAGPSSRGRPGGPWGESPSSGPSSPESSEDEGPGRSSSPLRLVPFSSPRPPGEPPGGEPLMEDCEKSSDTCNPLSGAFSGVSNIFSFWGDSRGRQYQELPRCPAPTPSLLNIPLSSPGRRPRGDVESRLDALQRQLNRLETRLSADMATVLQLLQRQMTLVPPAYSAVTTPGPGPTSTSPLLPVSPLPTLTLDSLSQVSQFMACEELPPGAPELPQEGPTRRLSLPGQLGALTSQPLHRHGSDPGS
Chain of Cytochrome P450 3A4 (P08684 whole entry): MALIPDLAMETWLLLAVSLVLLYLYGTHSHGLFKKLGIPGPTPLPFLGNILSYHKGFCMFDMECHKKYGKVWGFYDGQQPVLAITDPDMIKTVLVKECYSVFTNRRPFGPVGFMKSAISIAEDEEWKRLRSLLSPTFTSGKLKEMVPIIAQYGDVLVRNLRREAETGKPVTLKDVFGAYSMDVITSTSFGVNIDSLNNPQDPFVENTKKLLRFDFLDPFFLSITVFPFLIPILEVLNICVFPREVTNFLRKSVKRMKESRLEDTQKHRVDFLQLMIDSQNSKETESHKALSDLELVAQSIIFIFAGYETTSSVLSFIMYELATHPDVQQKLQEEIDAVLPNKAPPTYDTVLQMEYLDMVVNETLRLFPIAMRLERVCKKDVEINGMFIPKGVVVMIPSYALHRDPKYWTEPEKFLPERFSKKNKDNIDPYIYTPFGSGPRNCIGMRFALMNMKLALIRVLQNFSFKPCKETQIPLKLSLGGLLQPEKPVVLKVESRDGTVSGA

Which results are given for `CNC(=O)c1c(-c2ccc(F)cc2)oc2ccc(-c3cc(C(=O)NC4(c5ncccn5)CC4)ccc3C)c(F)c12` [BMS-929075]?
CC50 [1]: > 12500 nM; Activity (Hepatitis C virus [2]): Active; half-life [3]: > 2 h; EC50 (Hepatitis C virus [4]): 115 nM; AUC [5]: 140 µM·h; Activity (Homo sapiens [6]): Non-Toxic; inhibition (INH) [7]: Not Active; Ratio EC50 (Hepatitis C virus [8]): 5.5; EC50 (Hepatitis C virus [9]): 5 nM; IC50 [10]: 24000 nM; Tmax [11]: 4 h; fraction unbound [12]: 0.003; Activity (Homo sapiens [13]): Non-Toxic; EC50 (Hepatitis C virus [14]): 4 nM; EC50 (Hepatitis C virus [15]): 9 nM; Activity (Canis familiaris): Non-Toxic; Activity (Rattus norvegicus): Non-Toxic; solubility [16]: < 1 µg/mL; EC50 [17]: 18 nM; Vd [18]: 0.7 L/kg; fraction unbound [19]: 0.019; concentration at 6 h [20]: 15.1 µM; Cmax [21]: 7.5 µM; CC50 at 72 h [22]: 60000 nM; EC50 (Hepatitis C virus [23]): 22 nM; IC50 (Cytochrome P450 3A4): > 13000 nM; logD [24]: 5.09; logD [25]: 5.09; Ratio EC50 (Hepatitis C virus [26]): 5.5; half-life [27]: > 2 h; AUC [28]: 54.5 µM·h
